pIC50: −log10 of the molar value. Converted amounts (≈) assume the structure as drawn.
Assays:
[1] = Aqueous solubility of the compound at pH 6.8; type: physicochemical
[2] = AUC in Brown Norway rat iris and ciliary body administered topically after 3 hrs; type: ADME, tissue-based; parameters: time < 3 hr; concentration or dose not given beside the values; conditions: topical or ocular
Outline: (§1)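 Adult male Brown Norway rats (200−250 g) received a single topical 4 μL dose of 0.1% solution to each eye (5% cremaphor EL, 0.78% NaCl, 0.1% Na3PO4 in sterile water, pH 6.8). Composite design, three animals per group, sampled at 0.25, 1 and 3 h. Plasma taken by cardiac puncture. Eyes enucleated and PBS-rinsed, tissues dissected and homogenized. Parent drug measured by LC/MS/MS. AUC over 0−3 h.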

[3] = (§2) AUC in Brown Norway rat plasma administered topically after 3 hrs; type: ADME, cell-free; parameters: time < 3 hr; concentration or dose not given beside the values; conditions: Brown Norway, topical or ocular; outline: as §1
[4] = system: Iris and ciliary body (Rattus norvegicus); experiment: AUC in Brown Norway rat iris and ciliary body administered topically after 3 hrs; conditions: in vivo, topical_or_ocular, BLD = below limit of detection
[5] = system: Plasma; experiment: as §2; type: ADME, cell-free; parameters: time < 3 hr; concentration or dose not given beside the values; conditions: topical_or_ocular, 3 h, BLD = below limit of detection; outline: as §1
[6] = target: Cannabinoid receptor 2 (Homo sapiens, UniProt P34972); experiment: Agonist activity at CB2 receptor (unknown origin)
[7] = AUC (0 to last) in Brown Norway rat cornea administered topically; type: ADME, tissue-based; parameters: time 0 - last; conditions: topical or ocular
Outline: (§3)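 Male Brown Norway rats, 200−250 g, dosed once topically with 4 μL of a 0.02% clinical formulation per eye. Composite design with 3 animals per time point. Cornea, aqueous humor, iris/ciliary body and plasma collected at 0 (untreated), 0.083, 0.25, 0.5, 1, 3, 6 and 24 h. Eyes rinsed in PBS after enucleation.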

[8] = Tmax in Brown Norway rat cornea administered topically; type: ADME, tissue-based; conditions: topical or ocular; outline: as §3
[9] = Drug uptake in Brown Norway rat aqueous humor administered topically after 3 hrs; type: ADME, tissue-based, Aqueous humor of eyeball; conditions: in vivo, topical_or_ocular
Outline: (§4)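 Abbreviated ocular PK in male Brown Norway rats, 200−250 g. Single topical 4 μL dose per eye of 0.1% solution in 5% cremaphor EL, 0.78% NaCl, 0.1% Na3PO4, water, pH 6.8. Three animals per group, sampled at 0.25, 1 and 3 h. Tissues homogenized in PBS with 10% acetonitrile.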

[10] = target: Cannabinoid receptor 1 (Homo sapiens, UniProt P21554); experiment: Agonist activity at CB1 receptor (unknown origin)
[11] = system: Plasma; experiment: Drug uptake in Brown Norway rat plasma administered topically after 3 hrs; type: ADME, cell-free; conditions: topical_or_ocular; outline: as §4
[12] = Cmax in Brown Norway rat cornea administered topically; type: ADME, tissue-based; conditions: topical or ocular; outline: as §3
[13] = Cmax in Brown Norway rat iris administered topically; type: ADME, tissue-based; conditions: topical or ocular; outline: as §3
[14] = Drug uptake in Brown Norway rat ciliary body administered topically after 3 hrs; type: ADME, tissue-based; conditions: in vivo, topical_or_ocular; outline: as §4
[15] = Drug uptake in Brown Norway rat iris administered topically after 1 hr; type: ADME, tissue-based; conditions: in vivo, topical_or_ocular; outline: as §4
[16] = Cmax in Brown Norway rat aqueous humor administered topically; type: ADME, tissue-based, Aqueous humor of eyeball; conditions: topical or ocular; outline: as §3
[17] = Tmax in Brown Norway rat iris administered topically; type: ADME, tissue-based; conditions: topical or ocular; outline: as §3
[18] = Drug uptake in Brown Norway rat cornea administered topically after 3 hrs; type: ADME, tissue-based; conditions: in vivo, topical_or_ocular; outline: as §4
[19] = AUC (0 to last) in Brown Norway rat aqueous humor administered topically; type: ADME; parameters: time 0 - last; conditions: topical or ocular; outline: as §3
[20] = Drug uptake in Brown Norway rat iris administered topically after 3 hrs; type: ADME, tissue-based; conditions: in vivo, topical_or_ocular; outline: as §4
[21] = Drug uptake in Brown Norway rat ciliary body administered topically after 1 hr; type: ADME, tissue-based; conditions: in vivo, topical_or_ocular; outline: as §4
[22] = Tmax in Brown Norway rat aqueous humor administered topically; type: ADME, tissue-based, Aqueous humor of eyeball; conditions: topical or ocular; outline: as §3
[23] = Tmax in Brown Norway rat plasma administered topically; type: ADME, cell-free; conditions: topical or ocular; outline: as §3
[24] = Cmax in Brown Norway rat plasma administered topically; type: ADME, cell-free; conditions: topical or ocular; outline: as §3

Chain of Cannabinoid receptor 1 (P21554 whole entry): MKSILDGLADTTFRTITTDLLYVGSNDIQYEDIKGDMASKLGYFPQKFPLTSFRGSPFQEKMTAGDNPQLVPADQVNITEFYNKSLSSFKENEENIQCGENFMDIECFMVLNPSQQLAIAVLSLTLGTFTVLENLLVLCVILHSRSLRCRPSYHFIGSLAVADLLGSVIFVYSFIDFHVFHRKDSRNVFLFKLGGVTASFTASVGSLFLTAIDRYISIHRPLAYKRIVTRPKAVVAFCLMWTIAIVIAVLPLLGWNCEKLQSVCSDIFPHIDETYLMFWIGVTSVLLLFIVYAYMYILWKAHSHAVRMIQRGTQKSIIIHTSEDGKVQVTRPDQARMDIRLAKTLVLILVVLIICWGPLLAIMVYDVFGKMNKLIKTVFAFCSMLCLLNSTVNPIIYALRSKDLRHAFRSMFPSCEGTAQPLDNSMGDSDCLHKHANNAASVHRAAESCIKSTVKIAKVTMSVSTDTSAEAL
Chain of Cannabinoid receptor 2 (P34972 whole entry): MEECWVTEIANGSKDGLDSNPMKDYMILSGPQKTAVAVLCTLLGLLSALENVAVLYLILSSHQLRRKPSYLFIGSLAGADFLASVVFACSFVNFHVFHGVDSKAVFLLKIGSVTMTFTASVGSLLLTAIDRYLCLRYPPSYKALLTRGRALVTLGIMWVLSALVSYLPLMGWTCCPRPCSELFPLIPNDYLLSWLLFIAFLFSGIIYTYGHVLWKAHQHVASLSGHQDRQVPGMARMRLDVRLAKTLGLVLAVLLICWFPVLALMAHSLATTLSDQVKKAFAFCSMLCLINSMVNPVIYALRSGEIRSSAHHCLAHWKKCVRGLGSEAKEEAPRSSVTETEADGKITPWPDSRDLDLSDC

Compound | solubility ([1]; buffer) | AUC at 3 h [2] [µM·h] | AUC at 3 h [3] [µM·h] | AUC [4] | AUC [5] | also measured
CCOC(=O)c1c(C)cc2nc(COC(=O)NCCOC(=O)[C@@H](NC(=O)[C@H](N)C(C)C)C(C)C)n(-c3ccccc3S(=O)(=O)NC)c(=O)c2c1C | soluble | – | – | – | – | –
CCOC(=O)c1c(C)cc2nc(COC(=O)NCCOC(=O)c3cn4ccccc4n3)n(-c3ccccc3S(=O)(=O)NC)c(=O)c2c1C | soluble | – | – | BLD | BLD | –
CCOC(=O)c1c(C)cc2nc(COC(=O)NCCOC(=O)c3cccnc3)n(-c3ccccc3S(=O)(=O)NC)c(=O)c2c1C | soluble | 0.213 | – | – | BLD | –
CCOC(=O)c1c(C)cc2nc(COC(=O)NCCOC(=O)[C@H](N)c3ccccc3Cl)n(-c3ccccc3S(=O)(=O)NC)c(=O)c2c1C | soluble | – | 0.0036 | BLD | – | –
CCOC(=O)c1c(C)cc2nc(COC(=O)NCCOC(=O)[C@H](NC(=O)[C@@H](N)C(C)C)C(C)C)n(-c3ccccc3S(=O)(=O)NC)c(=O)c2c1C | soluble | 0.104 | – | – | BLD | –
CCOC(=O)c1c(C)cc2nc(COC(=O)NCCO)n(-c3ccccc3S(=O)(=O)NC)c(=O)c2c1C [SAD448] | – | – | 0.014 | BLD | – | pIC50 [6]: 8.46; AUC(0-t) [7]: 0.043 µM·h; Tmax [8]: 4.98 min; Drug uptake [9]: Not Active; pIC50 [10]: 7.03; Drug uptake [11]: Not Active; Cmax [12]: 50 nM; Cmax [13]: 18 nM; Drug uptake [14]: Not Active; Drug uptake [15]: Not Active; Cmax [16]: 82 nM; Tmax [17]: 4.98 min; Drug uptake [18]: Not Active; solubility ([1]; aqueous medium, read-out: solubility): 340 µM (≈ 181 µg/mL); AUC(0-t) [19]: 0.05 µM·h; Drug uptake [20]: Not Active; Drug uptake [21]: Not Active; Tmax [22]: 4.98 min; Tmax [23]: 4.98 min; Cmax [24]: 9 nM

More lines, main results first:

solubility ([1]; buffer) | AUC at 3 h [2] [µM·h] | AUC at 3 h [3] [µM·h] | AUC [4] | AUC [5] | Compound | also measured
soluble | 0.017 | 0.01 | – | – | CCOC(=O)c1c(C)cc2nc(COC(=O)NCCOP(=O)(O)O)n(-c3ccccc3S(=O)(=O)NC)c(=O)c2c1C | –
soluble | 0.0174 | 0.0039 | – | – | CCOC(=O)c1c(C)cc2nc(COC(=O)NCCOC(=O)CN)n(-c3ccccc3S(=O)(=O)NC)c(=O)c2c1C | –
soluble | – | – | BLD | BLD | CCOC(=O)c1c(C)cc2nc(COC(=O)NCCOC(=O)CCN)n(-c3ccccc3S(=O)(=O)NC)c(=O)c2c1C | –
soluble | 0.0367 | 0.0118 | – | – | CCOC(=O)c1c(C)cc2nc(COC(=O)NCCOC(=O)C3CCCCN3)n(-c3ccccc3S(=O)(=O)NC)c(=O)c2c1C (stereo not drawn) | –
soluble | 0.321 | – | – | BLD | CCOC(=O)c1c(C)cc2nc(COC(=O)NCCOC(=O)CN3CCCCC3)n(-c3ccccc3S(=O)(=O)NC)c(=O)c2c1C | –
soluble | 0.04 | 0.02 | – | – | CCOC(=O)c1c(C)cc2nc(COC(=O)NCCOC(=O)[C@@H](N)C(C)C)n(-c3ccccc3S(=O)(=O)NC)c(=O)c2c1C | –

Source: ChEMBL document CHEMBL2396634, “An effective prodrug strategy to selectively enhance ocular exposure of a cannabinoid receptor (CB1/2) agonist” (J Med Chem, 2013)
